ChEMBL document CHEMBL4480400, “Development of an N-Acyl Amino Acid That Selectively Inhibits the Glycine Transporter 2 To Produce Analgesia in a Rat Model of Chronic Pain” (J Med Chem, 2019)
Activity calls are given as the source filed them.

Assays:
[1] = target: T1, Sodium- and chloride-dependent glycine transporter 2 (Homo sapiens) (UniProt Q9Y345); assay: Inhibition of recombinant human GlyT2a expressed in Xenopus laevis oocytes assessed as reduction in channel current by two-electrode voltage clamp electrophysiology relative to control; type: cell-based
T1 sequence (whole entry): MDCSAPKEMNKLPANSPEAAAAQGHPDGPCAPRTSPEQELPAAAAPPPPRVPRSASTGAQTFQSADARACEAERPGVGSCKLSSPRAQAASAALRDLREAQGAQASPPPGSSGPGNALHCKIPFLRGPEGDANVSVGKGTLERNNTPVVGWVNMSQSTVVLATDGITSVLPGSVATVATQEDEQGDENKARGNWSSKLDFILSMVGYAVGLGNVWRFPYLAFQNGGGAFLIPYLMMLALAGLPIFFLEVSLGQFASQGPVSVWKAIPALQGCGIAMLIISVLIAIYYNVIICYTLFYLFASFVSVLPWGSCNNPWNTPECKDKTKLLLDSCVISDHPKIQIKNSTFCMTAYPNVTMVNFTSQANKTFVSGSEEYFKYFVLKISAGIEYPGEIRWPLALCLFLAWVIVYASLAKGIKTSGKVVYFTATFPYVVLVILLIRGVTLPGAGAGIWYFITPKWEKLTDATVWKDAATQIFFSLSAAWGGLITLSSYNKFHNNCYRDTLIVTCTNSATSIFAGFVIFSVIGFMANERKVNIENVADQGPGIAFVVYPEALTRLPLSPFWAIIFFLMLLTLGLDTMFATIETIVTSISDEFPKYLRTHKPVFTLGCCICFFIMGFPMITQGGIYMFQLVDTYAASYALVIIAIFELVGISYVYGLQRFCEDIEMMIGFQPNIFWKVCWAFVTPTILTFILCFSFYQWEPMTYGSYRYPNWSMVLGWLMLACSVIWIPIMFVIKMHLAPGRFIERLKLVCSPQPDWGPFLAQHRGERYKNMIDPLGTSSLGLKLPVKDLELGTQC

Rattus norvegicus = assay: Analgesic activity in Sprague-Dawley rat model of neuropathic pain assessed as reduction in allodynia at 30 mg/kg, ip administered as single dose measured after 90 mins post injection; type: functional, organism-based
Summary of the method: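 Male Sprague-Dawley rats were tested 14 days after nerve-constriction surgery. Mechanical paw withdrawal threshold was measured with von Frey filaments (0.4–15.1 g) by the up-down method, bounded at 0.2 and 15 g. Rats got a single ip injection with vehicle of 1% DMSO, 10% Solutol HS15 in 0.9% saline. Testing ran at 15–360 min post-injection with Bonferroni comparisons against vehicle.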

[2] = Toxicity in Sprague-Dawley rat model of neuropathic pain assessed as induction of abdominal pain rat 30 mg/kg, ip administered as single dose measured up to 60 mins post injection; type: organism-based; settings: in vivo, 1 h
Summary of the method: (§1)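 Male Sprague-Dawley rats underwent chronic nerve constriction surgery, and neuropathic pain developed over 14 days. Rats were housed in groups of 4 and acclimatised to test chambers. Single ip injection of drug or vehicle (1% DMSO, 10% Solutol HS15 in 0.9% saline). Adverse behaviours were scored over the post-injection period alongside von Frey testing, with vehicle as comparison.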

[3] = Toxicity in Sprague-Dawley rat model of neuropathic pain assessed as induction of writhing behaviour rat 30 mg/kg, ip administered as single dose measured up to 60 mins post injection; type: organism-based; settings: in vivo, 1 h; summary of the method: as §1
[4] = Toxicity in Sprague-Dawley rat model of neuropathic pain assessed as induction of recumbent behaviour rat 30 mg/kg, ip administered as single dose measured up to 60 mins post injection; type: organism-based; settings: in vivo, 1 h; summary of the method: as §1
[5] = target: T1, Sodium- and chloride-dependent glycine transporter 2 (Homo sapiens); assay: Slow reversible inhibition of recombinant human GlyT2a expressed in Xenopus laevis oocytes assessed as recovery of transport current at IC50 followed by compound wash out followed by glycine re-application at 5 mins intervals throughout wash time course and measured after 30 mins by two-electrode voltage clamp electrophysiology; type: cell-based; parameters: scale not given: the % may be the effect or the level left
[6] = Drug degradation in human liver microsomes at 1 uM measured over 60 mins by LC-MS/MS analysis; type: ADME, Microsome; settings: read-out: Drug degradation
Summary of the method: (§2)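 Human or rat liver microsomes (0.4 mg/mL protein final) in 0.1 M phosphate buffer pH 7.4 with 1 μM compound at 37°C. Reaction started with an NADPH-regenerating system plus MgCl2. Samples were quenched with ice-cold acetonitrile at time points over 60 min. Remaining parent was measured by LC-MS, and the first-order depletion rate constant came from an exponential decay fit.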

[7] = Degradation half life in rat liver microsomes at 1 uM by LC-MS/MS analysis; type: ADME, Microsome; summary of the method: as §2
[8] = Degradation half life in rat plasma at 1000 ng/ml by LC-MS/MS analysis; type: ADME, cell-free
Summary of the method: (§3)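 Pooled human plasma (3 donors) or pooled male Sprague-Dawley rat plasma, thawed at 37°C. Spiked to a nominal 1000 ng/mL final (0.2% DMSO, 0.4% acetonitrile final) and incubated at 37°C. Aliquots were snap-frozen at time points over 4 h (n=3 per time point). Quantified by LC-MS against a same-species blank-plasma calibration with a leucine enkephalin internal standard.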

[9] = Drug degradation in human plasma at 1000 ng/ml measured over 240 mins by LC-MS/MS analysis; type: ADME, cell-free; settings: read-out: Drug degradation; summary of the method: as §3
[10] = target: T1, Sodium- and chloride-dependent glycine transporter 2 (Homo sapiens); assay: Inhibition of recombinant human GlyT2a expressed in Xenopus laevis oocytes assessed as reduction in channel current at 30 nM by two-electrode voltage clamp electrophysiology; type: cell-based
Summary of the method: (§4)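 GlyT2-expressing oocytes under two-electrode voltage clamp at -60 mV. Glycine concentration responses were run first without inhibitor, then after 2 min pre-application of inhibitor (10 nM, 30 nM or 1 μM) in ND96, followed by increasing glycine. Plateau currents were normalised to each cell's Imax at 300 μM glycine without inhibitor. ANOVA was applied to EC50 and Imax.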

[11] = target: T1, Sodium- and chloride-dependent glycine transporter 2 (Homo sapiens); assay: Inhibition of recombinant human GlyT2a expressed in Xenopus laevis oocytes assessed as reduction in channel current at 10 nM by two-electrode voltage clamp electrophysiology; type: cell-based; summary of the method: as §4
[12] = target: T2, Sodium- and chloride-dependent glycine transporter 1 (Homo sapiens) (UniProt P48067); assay: Inhibition of recombinant human GlyT1b expressed in Xenopus laevis oocytes assessed as reduction in [3H]glycine uptake at 0.1 to 1 uM pretreated for 2 mins followed by [3H]glycine addition and measured after 30 mins by scintillation counting method; type: cell-based
T2 sequence (whole entry): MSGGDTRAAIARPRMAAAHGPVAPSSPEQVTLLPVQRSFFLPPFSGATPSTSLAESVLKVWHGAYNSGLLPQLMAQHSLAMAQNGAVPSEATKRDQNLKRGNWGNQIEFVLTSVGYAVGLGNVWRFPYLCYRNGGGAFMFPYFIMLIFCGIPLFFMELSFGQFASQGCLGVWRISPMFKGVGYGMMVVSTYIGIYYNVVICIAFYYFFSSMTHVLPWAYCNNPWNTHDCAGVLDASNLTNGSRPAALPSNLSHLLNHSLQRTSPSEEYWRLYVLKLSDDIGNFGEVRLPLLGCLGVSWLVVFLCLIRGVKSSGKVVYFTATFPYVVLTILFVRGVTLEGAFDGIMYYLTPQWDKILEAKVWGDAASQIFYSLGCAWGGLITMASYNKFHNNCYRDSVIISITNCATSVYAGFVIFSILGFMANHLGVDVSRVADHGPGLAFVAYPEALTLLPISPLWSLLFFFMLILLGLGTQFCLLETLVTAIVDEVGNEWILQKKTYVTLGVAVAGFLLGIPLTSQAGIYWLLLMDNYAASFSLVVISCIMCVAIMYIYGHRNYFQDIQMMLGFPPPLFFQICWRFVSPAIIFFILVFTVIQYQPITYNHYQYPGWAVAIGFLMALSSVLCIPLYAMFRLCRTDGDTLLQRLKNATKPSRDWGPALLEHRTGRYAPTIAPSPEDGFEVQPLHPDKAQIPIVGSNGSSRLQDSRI

[13] = target: T3, Sodium- and chloride-dependent glycine transporter 1 (Homo sapiens, UniProt P48067); assay: Inhibition of recombinant human GlyT1b expressed in Xenopus laevis oocytes assessed as reduction in channel current by two-electrode voltage clamp electrophysiology; type: cell-based
T3 sequence (P48067 whole entry): T2 sequence (whole entry)

[14] = target: T4, Sodium- and chloride-dependent glycine transporter 2 (Homo sapiens, UniProt Q9Y345); assay: Inhibition of recombinant human GlyT2a expressed in Xenopus laevis oocytes assessed as reduction in channel current by two-electrode voltage clamp electrophysiology; type: cell-based
T4 sequence (Q9Y345 whole entry): T1 sequence (whole entry)

[15] = target: T1, Sodium- and chloride-dependent glycine transporter 2 (Homo sapiens); assay: Inhibition of recombinant human GlyT2a expressed in Xenopus laevis oocytes assessed as reduction in channel current at 1 uM by two-electrode voltage clamp electrophysiology; type: cell-based; summary of the method: as §4
GlyT2 (Homo sapiens) = assay: Inhibition of recombinant human GlyT2a expressed in expressed in Xenopus laevis oocytes assessed as reduction in [3H]glycine uptake at 0.1 to 1 uM pretreated for 2 mins followed by [3H]glycine addition and measured after 30 mins by scintillation counting method

Imax [1] [%]	Activity [5] [%]	metabolised at 1 h, 1 µM [6] [%]	t1/2 [7] [h]	t1/2 [8] [h]	metabolised at 4 h, 1000 ng/ml [9] [%]	Imax [10] [%]	Imax [11] [%]	inhibition [12]	IC50 [13] [µM]	IC50 [14] [µM]	Imax [15] [%]	inhibition (GlyT2 (Homo sapiens))	Structure (SMILES)	Activity (Rattus norvegicus)	Activity [2]	Activity [3]	Activity [4]
93	35												COc1cc(C(=O)NCC2(N(C)C)CCCC2)cc(OC)c1OCc1ccccc1	Active	Toxic	Toxic	Toxic
86.8		< 15	0.9	1.43	< 15	62.4	82.8	inactive	> 3	0.0255	30.2	Active	CCCCCCCC/C=C\CCCCCCCC(=O)N[C@@H](CCCCN)C(=O)O.Cl				
